Assay results gathered from unrelated publications.
Compare with care: the assays were run in different laboratories.
Target: Serine/threonine-protein kinase PAK 4 (PAK4, Homo sapiens, UniProt O96013)

C[C@@H]1CN(c2ccc3ncc(-c4ccc5[nH]nc(C6CC6)c5c4)n3n2)C[C@H](C)O1 — remaining binding (binding; competition with immobilised ligand; 50 nM): 90%
Cc1cnc(Nc2ccc(C(=O)N3CCC(N4CCCC4)CC3)cc2)nc1-c1cc2ccccc2s1 — remaining binding (binding; competition with immobilised ligand; 1 µM): 70%
c1cncc(-c2cccc(Nc3nccc(NC4CCCCC4)n3)c2)c1 — remaining binding (binding; competition with immobilised ligand; 10 µM): 83%
COc1ncc2cc3ccccc3nc2c1C#N — remaining binding (cell-free assay; competition with immobilised ligand; 5 µM): 97%
CN(C)c1ncc(F)c(-c2cnn3ncccc23)n1 — remaining binding (binding; 1 µM): 80%
CN1CCN(c2cnc3c(C4CCN(C(=O)c5ccc(OC(F)(F)F)cc5N)CC4)ncnc3c2)CC1 — remaining binding (cell-free assay; competition with immobilised ligand; 1 µM): 91%
Cc1cnn2ncc(-c3ccnc(N(C)C)n3)c2c1 — remaining binding (binding; 1 µM): 100%
C[C@@H](c1ccc(-n2cnc3c(N)ncnc32)cc1)N1CCc2nn(C)c(Cc3ccccc3)c2C1=O — remaining binding (binding; competition with immobilised ligand; 0.1 µM): 100%
CS(=O)(=O)c1cc(C2(NC(=O)c3cncc4c3cnn4-c3ccc(F)cc3)CC2)ccn1 — remaining binding (cell-free assay; competition with immobilised ligand; 1 µM): 100%
CN(C)c1nccc(-c2cnn3ncccc23)n1 — remaining binding (binding; 1 µM): 100%
N#Cc1ccccc1CSc1nnc2c(n1)[nH]c1ccccc12 — remaining binding (binding; competition with immobilised ligand; 10 µM): 87%
O=C(NC[C@@H]1[C@H]2CN(C(=O)OCc3cc(C(F)(F)F)cc(C(F)(F)F)c3)C[C@@H]12)c1ccc2[nH]nnc2c1 — remaining binding (cell-free assay; competition with immobilised ligand; 1 µM): 100%
N[C@@H]1CCN(c2nccc(-c3cnn4ncccc34)n2)C1 — remaining binding (binding; 1 µM): 100%
C[C@@H](c1cccc(C#N)c1)n1cc(Cl)cc(C(N)=O)c1=N — remaining binding (cell-free assay; competition with immobilised ligand; 1 µM): 100%
COc1ccnn2ncc(-c3ccnc(N(C)C)n3)c12 — remaining binding (binding; 1 µM): 85%
O=C(c1ccc(Nc2nccc(-c3cc4ccccc4s3)n2)cc1)N1CCC(N2CCCC2)CC1 — remaining binding (binding; competition with immobilised ligand; 1 µM): 81%
C[C@@H]1CCN(c2nccc(-c3cnn4ncccc34)n2)C1 — remaining binding (binding; 1 µM): 100%
O=C(NS(=O)(=O)c1ccc(NCC2CCOCC2)c([N+](=O)[O-])c1)c1ccc(N2CCN(Cc3ccc(C(F)(F)F)cc3-c3ccc(Cl)cc3)CC2)cc1Oc1cnc2[nH]ccc2c1 — remaining binding (cell-free assay; competition with immobilised ligand; 1 µM): 93%
O=C(Nc1c[nH]nc1C(=O)NC1CCNCC1)c1cc(F)cc(F)c1 — remaining binding (binding; competition with immobilised ligand; 1 µM): 100%
CCC(=N\O)/C(C)=C/c1ccc(F)cc1 — remaining binding (cell-free assay; competition with immobilised ligand; 1 µM): 100%
COc1cnc(Nc2cccc(S(N)(=O)=O)c2)nc1N1CCN(c2ccccc2)C(=O)C1 — remaining binding (binding; competition with immobilised ligand; 1 µM): 100%
O=C(NCCCN1CCOCC1)c1ccc(Nc2nccc(-c3cc4ccccc4s3)n2)cc1 — remaining binding (binding; competition with immobilised ligand; 1 µM): 91%
CNC(=O)[C@@H]1CC[C@@H](n2c(-c3ccc4cnccc4c3)nc3ccc(C(=O)NCc4cccc(C(N)=O)c4)cc32)C1 — remaining binding (binding; competition with immobilised ligand; 1 µM): 100%
O=C(O)c1cc(-c2ccc(C3CCNCC3)cc2)c2ccc(-c3ccc(C(F)(F)F)cc3)cc2c1 — remaining binding (cell-free assay; competition with immobilised ligand; 1 µM): 100%
CN(c1nccc(-c2cnn3ncccc23)n1)C1CC1 — remaining binding (binding; 1 µM): 100%
